# Results taken from ChEMBL document CHEMBL1124174, “Substituted benzamides. 1. Potential nondopaminergic antagonists of chemotherapy-induced nausea and emesis” (J Med Chem, 1988).
# Where “and” joins values, the source holds several entries; their conditions need not be identical. Equal entries are not always repeated.
# Assays:
# [1] = biological target: D(2) dopamine receptor (Rattus norvegicus, UniProt P61169); experiment: In vitro antagonistic activity against Dopamine receptor D2 was evaluated for the inhibition of [3H]spiperone binding
# Summary of the method: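 Rat striatal membranes were prepared by differential centrifugation in 50 mM Tris pH 7.4 at 4 °C. Membrane protein (10 mg) was incubated 15 min at 37 °C with 0.1 nM [3H]spiperone and varying competitor concentrations. Buffer: 50 mM Tris HCl pH 7.5, 0.1% ascorbic acid, pargyline, 120 mM NaCl, 5 mM KCl, 2 mM CaCl2, 1 mM MgCl2. (+)-Butaclamol defined nonspecific binding. Bound ligand was collected by filtration and scintillation counted. IC50 by log-logit regression.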
# [2] = tested on: Mustela putorius furo; experiment: In vivo antagonism of cisplatin-induced emesis in ferret measured as percentage protection for twice the dose of 3 mg/kg and in 3 ferrets; assay type: functional
# Summary of the method: (§1)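 Nonfasted castrated male Fitch ferrets (1–1.5 kg) had jugular catheters implanted ≥48 h earlier under anesthesia. Compounds or saline were given iv twice, 5 min before and 90 min after cisplatin (12 mg/kg iv; 12 mg/mL in warm 0.9% saline). Emesis was observed up to 4 h; events within 1 min counted as one episode. Results were given as mean emetic episodes and % protection versus a pooled historical/concurrent control. t test versus saline.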
# [3] = tested on: Mustela putorius furo; experiment: In vivo antagonism of cisplatin-induced emesis in ferret measured as emetic episodes, twice the dose of 3 mg/kg and in 3 ferrets; assay type: functional; summary of the method: as §1
# [4] = tested on: Canis familiaris; experiment: In vivo antagonism of cisplatin-induced emesis in dog measured as percentage protection for twice the dose of 1 mg/kg in 2 dogs; assay type: functional, Canis lupus familiaris
# Summary of the method: (§2)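 Nonfasted mature male or female beagles were dosed sc twice, 30 min before and 120 min after cisplatin (3 mg/kg iv; 3 mg/mL in warm 0.9% saline, used immediately). Emesis was observed up to 5 h; events within 2 min counted as one episode. Results were given as mean emetic episodes and % protection versus a dynamic control (historical and concurrent saline means pooled). t test versus saline.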
# [5] = biological target: D(2) dopamine receptor (Rattus norvegicus) (UniProt P61169); experiment: In vivo antagonism activity against D2 receptor was measured as stereotypy in rat when administered subcutaneously; assay type: functional, organism-based
# Summary of the method: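 Male Long Evans rats (275 g) were dosed sc in dilute aqueous HCl (pH 4.5-5.5) 30 min before apomorphine (1 mg/kg sc).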
# [6] = tested on: Canis familiaris; experiment: In vivo antagonism of cisplatin-induced emesis in dog measured as emetic episodes, twice the dose of 1 mg/kg in 2 dogs; assay type: functional, Canis lupus familiaris; summary of the method: as §2
# [7] = biological target: D(2) dopamine receptor (Rattus norvegicus) (UniProt P61169); experiment: In vivo antagonistic activity against dopamine D2 receptor was measured as catalepsy in rat when administered subcutaneously; assay type: functional, organism-based
# Summary of the method: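 Male Long Evans rats (275 g) received graded sc doses in dilute aqueous HCl (pH 4.5-5.5). They were observed 180 min for catalepsy, scored when the animal stayed stationary ≥15 s on a four-cork template.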
# [8] = biological target: D(2) dopamine receptor (Canis lupus familiaris) (UniProt Q9GJU1); experiment: In vivo antagonism activity against dopamine D2 receptor was measured as emesis in dog when administered subcutaneously; assay type: functional, organism-based
# [9] = tested on: Mustela putorius furo; experiment: In vivo antagonism of cisplatin-induced emesis in ferret measured as percentage protection for twice the dose of 1 mg/kg and in 3 ferrets; assay type: functional; summary of the method: as §1
# [10] = tested on: Mustela putorius furo; experiment: In vivo antagonism of cisplatin-induced emesis in ferret measured as emetic episodes, twice the dose of 1 mg/kg and in 3 ferrets; assay type: functional; summary of the method: as §1
# [11] = tested on: Canis familiaris; experiment: In vivo antagonism of cisplatin-induced emesis in dog measured as percentage protection for twice the dose of 0.3 mg/kg in 2 dogs; assay type: functional, Canis lupus familiaris; summary of the method: as §2
# [12] = tested on: Canis familiaris; experiment: In vivo antagonism of cisplatin-induced emesis in dog measured as emetic episodes, twice the dose of 0.3 mg/kg in 2 dogs; assay type: functional, Canis lupus familiaris; summary of the method: as §2
# [13] = tested on: Mustela putorius furo; experiment: In vivo antagonism of cisplatin-induced emesis in ferret measured as emetic episodes, twice the dose of 0.3 mg/kg and in 3 ferrets; assay type: functional; summary of the method: as §1
# [14] = tested on: Mustela putorius furo; experiment: In vivo antagonism of cisplatin-induced emesis in ferret measured as percentage protection for twice the dose of 0.3 mg/kg and in 3 ferrets; assay type: functional; summary of the method: as §1
# Sequence of D(2) dopamine receptor (P61169 whole entry): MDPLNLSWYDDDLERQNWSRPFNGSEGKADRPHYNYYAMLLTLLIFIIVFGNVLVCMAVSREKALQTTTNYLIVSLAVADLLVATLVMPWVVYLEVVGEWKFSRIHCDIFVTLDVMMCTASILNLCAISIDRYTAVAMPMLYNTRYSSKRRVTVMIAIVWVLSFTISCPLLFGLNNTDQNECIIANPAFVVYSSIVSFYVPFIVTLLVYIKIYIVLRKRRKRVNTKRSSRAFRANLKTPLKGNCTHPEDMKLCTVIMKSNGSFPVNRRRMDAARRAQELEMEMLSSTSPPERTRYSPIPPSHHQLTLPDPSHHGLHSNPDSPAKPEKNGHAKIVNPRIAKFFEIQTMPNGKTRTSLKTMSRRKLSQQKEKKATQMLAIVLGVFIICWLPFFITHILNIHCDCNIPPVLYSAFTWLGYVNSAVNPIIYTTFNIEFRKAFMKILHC
# Sequence of D(2) dopamine receptor (Rattus norvegicus) (P61169 whole entry): as above
# Sequence of D(2) dopamine receptor (Canis lupus familiaris) (Q9GJU1 whole entry): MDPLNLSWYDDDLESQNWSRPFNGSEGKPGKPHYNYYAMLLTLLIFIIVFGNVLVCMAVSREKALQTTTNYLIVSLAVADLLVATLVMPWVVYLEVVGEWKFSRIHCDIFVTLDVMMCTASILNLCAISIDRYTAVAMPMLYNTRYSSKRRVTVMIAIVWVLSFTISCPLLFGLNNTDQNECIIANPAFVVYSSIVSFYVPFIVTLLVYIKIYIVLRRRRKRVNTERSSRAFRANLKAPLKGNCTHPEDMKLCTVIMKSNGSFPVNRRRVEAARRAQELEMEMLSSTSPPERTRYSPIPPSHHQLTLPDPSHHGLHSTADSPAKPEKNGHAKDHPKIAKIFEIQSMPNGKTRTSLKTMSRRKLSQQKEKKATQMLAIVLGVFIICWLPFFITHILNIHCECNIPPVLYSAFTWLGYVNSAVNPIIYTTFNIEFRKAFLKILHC
IC50 [1],ED50 [5],SMILES,Protection [2],Emetic episodes [3],Protection [4],Emetic episodes [6],ED50 [7],ED50 [8],Protection [9],Emetic episodes [10],further results
> 1000 nM,> 40 mg/kg,C/C=C/COc1cc(N)c(Cl)cc1C(=O)NCCN(CC)CC,90%,0.7,80%,2.5,> 40 mg/kg,> 3 mg/kg,,,
> 1000 nM,> 40 mg/kg,CCN(CC)CCN1CCOc2cc(N)c(Cl)cc2C1=O,,,,,> 40 mg/kg,> 3 mg/kg,14%,6,
> 1000 nM,> 40 mg/kg,CCN(CC)CCNC(=O)c1cc(Cl)c(N)cc1OCC(C)O (stereo unspecified),86%,1,100%,0,> 40 mg/kg,> 3 mg/kg,36%,4.5,Protection [11]: 68%; Emetic episodes [12]: 3
> 1000 nM,> 40 mg/kg,CCN(CC)CCNC(=O)c1cc(Cl)c(N)cc1OCC1OCCO1,67%,2.3,,,> 40 mg/kg,> 3 mg/kg,,4,Protection [10]: 43%
> 1000 nM,> 40 mg/kg,CCC(Oc1cc(N)c(Cl)cc1C(=O)NCCN(CC)CC)C(C)=O (stereo unspecified),,,96%,0.5,> 40 mg/kg,> 3 mg/kg,68%,2.3,Emetic episodes [12]: 3
> 1000 nM,> 40 mg/kg,CCN(CC)CCNC(=O)c1cc(Cl)c(N)cc1OC1CCCC[C@H]1O (stereo partly specified),64%,2.7,100%,0,> 40 mg/kg,,,,Protection [11]: 64%; Emetic episodes [12]: 4.5
> 1000 nM,> 40 mg/kg,CCN(CC)CCNC(=O)c1cc(Cl)c(N)cc1OCC(=O)c1cccs1,95%,0.3,75%,3,> 40 mg/kg,,,,
> 1000 nM,,"CCN(CC)CCNC(=O)c1cc(Cl)c(N)cc1OC(C)C(C)O (stereo in doubt; 8g,h)",,,,,,,,,Protection ([11]; 0.3 mg/kg): 96%; Protection ([2]; 3 mg/kg): 80%; Emetic episodes ([3]; 3 mg/kg): 1.3; Emetic episodes ([12]; 0.3 mg/kg): 0.5; Protection ([9]; 1 mg/kg): 75%; Emetic episodes ([10]; 1 mg/kg): 1.7
> 1000 nM,> 40 mg/kg,CCN(CC)CCNC(=O)c1cc(Cl)c(N)cc1OC1CCCC[C@@H]1O (stereo partly specified),60%,3,66%,4,> 40 mg/kg,> 3 mg/kg,,,
> 1000 nM,> 40 mg/kg,CCN(CC)CCNC(=O)c1cc(Cl)c(N)cc1OCC(O)Cc1ccccc1 (stereo unspecified),,,,,> 40 mg/kg,> 3 mg/kg,54%,3.3,
> 1000 nM,> 40 mg/kg,CCN(CC)CCNC(=O)c1cc(Cl)c(N)cc1OCCC(C)O (stereo unspecified),,,,,> 40 mg/kg,> 3 mg/kg,73%,2,Protection [11]: 32%; Emetic episodes [12]: 8
> 1000 nM,> 40 mg/kg,CCC(=O)C(C)Oc1cc(N)c(Cl)cc1C(=O)NCCN(CC)CC (stereo unspecified),,,,,> 40 mg/kg,> 3 mg/kg,82%,1.3,Protection [11]: 84%; Emetic episodes [12]: 2
> 1000 nM,> 40 mg/kg,CCN(CC)CCNC(=O)c1cc(Cl)c(N)cc1OC(C)/C(C)=N/O (stereo unspecified),,,,,> 40 mg/kg,> 3 mg/kg,44%,4.3,
> 1000 nM,> 40 mg/kg,C=CCC(Oc1cc(N)c(Cl)cc1C(=O)NCCN(CC)CC)C(C)=O (stereo unspecified),68%,2.3,52%,6,> 40 mg/kg,> 3 mg/kg,,1.7,Protection [10]: 76%
> 1000 nM,> 40 mg/kg,CCN(CC)CCNC(=O)c1cc(Cl)c(N)cc1OCC1=NCCN1,86%,1,88%,1.5,> 40 mg/kg,> 3 mg/kg,,,
> 1000 nM,> 40 mg/kg,CCN(CC)CCNC(=O)c1cc(Cl)c(N)cc1OCCOCCOC,76%,1.7,,,> 40 mg/kg,> 3 mg/kg,39%,4.3,
> 1000 nM,> 40 mg/kg,CCN(CC)CCNC(=O)c1cc(Cl)c(N)cc1OCCO,68%,2.3,76%,3,> 40 mg/kg,> 3 mg/kg,,,
> 1000 nM,> 40 mg/kg,CCN(CC)CCNC(=O)c1cc(Cl)c(N)cc1OC1CCCC[C@@H]1OC (stereo partly specified),91%,0.7,15%,10,> 40 mg/kg,> 3 mg/kg,69%,2.3,Emetic episodes [13]: 4.3; Protection [14]: 42%
> 1000 nM,> 40 mg/kg,CCCC(=O)COc1cc(N)c(Cl)cc1C(=O)NCCN(CC)CC,,,,,> 40 mg/kg,> 3 mg/kg,90%,0.7,Protection [11]: 84%; Emetic episodes [12]: 2
> 1000 nM,> 40 mg/kg,CCN(CC)CCNC(=O)c1cc(Cl)c(N)cc1OCC(=O)C(C)C,,,,,> 40 mg/kg,> 3 mg/kg,44%,4,Protection [11]: 44%; Emetic episodes [12]: 3
> 1000 nM,> 40 mg/kg,CCN(CC)CCNC(=O)c1cc(Cl)c(N)cc1OC/C(C)=N/O,100%,0,79%,2.5,> 40 mg/kg,> 3 mg/kg,,,
> 1000 nM,> 40 mg/kg,CCN(CC)CCNC(=O)c1cc(Cl)c(N)cc1OCC(C)(C)O,,1.3,,,> 40 mg/kg,> 3 mg/kg,,3,Protection ([9]; 1 mg/kg): 84% and 57%
> 1000 nM,> 40 mg/kg,CCN(CC)CCNC(=O)c1cc(Cl)c(N)cc1OC1CCCC1=O (stereo unspecified),,,87%,,> 40 mg/kg,> 3 mg/kg,21%,5.7,
> 1000 nM,> 40 mg/kg,CCN(CC)CCNC(=O)c1cc(Cl)c(N)cc1OCc1ccccn1,86%,1,,,> 40 mg/kg,> 3 mg/kg,67%,2.3,
> 1000 nM,> 40 mg/kg,CCN(CC)CCNC(=O)c1cc(Cl)c(N)cc1OCC1CCCO1 (stereo unspecified),54%,3.3,,,> 40 mg/kg,> 3 mg/kg,,,
> 1000 nM,> 40 mg/kg,CCN(CC)CCNC(=O)c1cc(Cl)c(N)cc1OCC(O)COC (stereo unspecified),54%,3.3,,,> 40 mg/kg,> 3 mg/kg,,,
> 1000 nM,> 40 mg/kg,CCN(CC)CCN1C(=O)c2cc(Cl)c(N)cc2OC(C)=C1C,,,,,> 40 mg/kg,> 3 mg/kg,,,Protection [11]: 37%; Emetic episodes [12]: 7.5; Protection ([14]; 0.3 mg/kg): 95% and 67%
> 1000 nM,> 40 mg/kg,CCN(CC)CCNC(=O)c1cc(Cl)c(N)cc1OCCOC,,,88%,1.5,> 40 mg/kg,> 3 mg/kg,,,Emetic episodes ([3]; 3 mg/kg): 1.7 and 5
> 1000 nM,> 40 mg/kg,CCN(CC)CCNC(=O)c1cc(Cl)c(N)cc1OCC1CO1 (stereo unspecified),44%,4.7,,,> 40 mg/kg,> 3 mg/kg,,,
